Compound activity: PubChem BioAssay, several laboratories
UCH37 DUB inh = blocks the human deubiquitinase UCH37. actives 0.33% (n = 330,000). purified proteasome/UCH37, Ub-AMC cleavage fluorescence. inhibition, % (test concentration not listed). Q9Y5K5;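 active = mean inhibition over replicate wells above about 20%, limit read from the data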;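 also: 0% = compound-free wells with enzyme and 100% = wells lacking proteasome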
Target sequence (Q9Y5K5 whole entry, looked up): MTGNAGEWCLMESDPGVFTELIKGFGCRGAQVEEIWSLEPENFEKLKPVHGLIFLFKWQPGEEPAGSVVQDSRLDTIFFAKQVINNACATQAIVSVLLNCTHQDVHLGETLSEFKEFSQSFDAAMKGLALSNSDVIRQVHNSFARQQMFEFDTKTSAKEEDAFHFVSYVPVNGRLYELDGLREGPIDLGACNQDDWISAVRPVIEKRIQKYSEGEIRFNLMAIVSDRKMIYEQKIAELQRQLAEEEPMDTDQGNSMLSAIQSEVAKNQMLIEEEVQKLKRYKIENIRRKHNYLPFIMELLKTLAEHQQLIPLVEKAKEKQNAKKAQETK
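Reagent: Ub-AMC substrate; assay system: Proteasome-associated human UCH37 deubiquitinase; controls: no-proteasome and no-compound wells; read-out: % inhibition of Ub-AMC cleavage fluorescence; timing: 30 min preincubation with enzyme, 25 min cleavage at room temperature; signal: AMC fluorescence from Ub-AMC cleavage, excitation 355 nm, emission 460 nm; buffer or medium: Tris-HCl pH 7.4 plus ovalbumin, ATP-MgCl2, DTT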
ALR H2O2 inh = human ALR oxidase inhibition via reduced H2O2. P55789. inhibition, % (concentration not given with the values). AID 485317. purified ALR, DTT oxidation, H2O2 HRP-luminol luminescence. actives 3.8% (n = 290,000);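 active = mean replicate inhibition above about 79%, with every replicate also reaching it, limit read from the data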
NALP1 yeast inh = inhibitors of NALP1 inflammasome in yeast; actives 0.61% (n = 280,000); S. cerevisiae NALP1/ASC/caspase-1 growth, X-gal OD620, 72 h; AID 2071; inhibition, % at 10 µM; in the data active = inhibition mostly above about 24%, no sharp cut-off; inactive = mostly below about 32%
Calb FLC = affects C. albicans growth with fluconazole; C. albicans CaCi-2 + fluconazole, Alamar Blue growth, 48 h; growth inhibition, % (no concentration beside the values); actives 0.57% (n = 300,000); AID 1979;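 active = growth inhibition above about 58% in most replicates, limit read from the data, passing the limit was not always enough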;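 also: all wells also contain fluconazole at 8 µg/ml as a sub-toxic cotreatment; 0% = median of DMSO wells and 100% = median of geldanamycin control wells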
NLRP3 yeast inh = inhibitors of NALP3 inflammasome in yeast. Yeast reconstituted NLRP3/ASC/caspase-1, beta-gal luminescence, 24 h. inhibition, % at 10 µM. actives 0.39% (n = 330,000). AID 2825;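 active = inhibition of 50% or more; inactive = inhibition below 50%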;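 also: plate controls were induced DMSO wells for no effect and uninduced yeast grown without galactose for full effect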
ATG4B inh = blocks human ATG4B protease cleavage of LC3 substrate; Q9Y4P1; ATG4B cleavage of LC3-PLA2, NBD-HPC fluorescence, 1 h; inhibition, % at 8.33 µM; actives 0.51% (n = 340,000); in the data active = inhibition above about 40%
An asterisk follows results filed as active. The list is not random: actives were taken first. Their share in the collection is about 4.8%.

Results for NS(=O)(=O)c1ccc(NC(=S)NC2CCCCCC2)cc1 ?
UCH37 DUB inh: 3; ALR H2O2 inh: 96*; NALP1 yeast inh: 13; Calb FLC: -10; NLRP3 yeast inh: 27; ATG4B inh: -2

Results for COc1ccc(C(=O)Nc2ccccc2C(=O)Nc2ccccc2C(=O)O)cc1 ?
ALR H2O2 inh: 98*; NALP1 yeast inh: -3; Calb FLC: 81*; NLRP3 yeast inh: 10; ATG4B inh: 27

Results for Cn1c(/C(C#N)=C/c2ccc(O)cc2)nc2ccccc21 ?
UCH37 DUB inh: 5; ALR H2O2 inh: 99*; NALP1 yeast inh: 7; Calb FLC: 1; NLRP3 yeast inh: 26; ATG4B inh: -16

Results for C=CCOc1cccc(CNc2ccc3[nH]c(=O)[nH]c3c2)c1 ?
ALR H2O2 inh: 99*; NALP1 yeast inh: 18; Calb FLC: -6; NLRP3 yeast inh: 12; ATG4B inh: -1

What do the screens show for `CC(CC(=O)NCc1ccco1)=NNC(=O)C(c1ccccc1)c1ccccc1`?
UCH37 DUB inh: 2

How did CC(C)(C)c1ccc(C(=O)NN=Cc2ccc(OCCCF)cc2)cc1 do in these assays?
UCH37 DUB inh: -5

How did COc1cc(C=NNC(=O)Cc2cccs2)c([N+](=O)[O-])cc1OC do in these assays?
UCH37 DUB inh: 6

Results for COc1ccc(O[C@H]2C=C[C@@H](c3ccccc3)O[C@@H]2COC(=O)CCC(C)=NO[C@@H](C)c2cc(-c3c(C)cc(C)cc3C)no2)cc1 ?
UCH37 DUB inh: 1

What do the screens show for `CNC(=S)N(C)N=C1C(=O)N(Cc2c(Cl)cccc2Cl)c2ccccc21`?
UCH37 DUB inh: 0

How did COc1ccc(N2CCN(Cc3nc(Cc4cccc(F)c4)no3)C(C)C2)cc1 (stereo not given) do in these assays?
UCH37 DUB inh: 4; ALR H2O2 inh: 98*; NALP1 yeast inh: 1; Calb FLC: 3; NLRP3 yeast inh: -4; ATG4B inh: -7

Results for CC(=NNc1ccc([N+](=O)[O-])cc1)c1ccc(O)cc1 ?
UCH37 DUB inh: 3

How did CCC(C)NC(=O)C1CCN(S(=O)(=O)c2cccs2)CC1 (stereo not given) do in these assays?
UCH37 DUB inh: 3; ALR H2O2 inh: -7; NALP1 yeast inh: -6; Calb FLC: -8; NLRP3 yeast inh: 1; ATG4B inh: -5

What do the screens show for `Cc1cc(N)c(NC2=CC(=O)CC(C)(C)C2)cc1C`?
UCH37 DUB inh: 1; ALR H2O2 inh: 98*; NALP1 yeast inh: 10; Calb FLC: 13; NLRP3 yeast inh: 4; ATG4B inh: -13

Results for O=C(CSC(=O)c1ccccc1)Nc1ccccc1F ?
UCH37 DUB inh: 7; NLRP3 yeast inh: 19; ATG4B inh: -2

What do the screens show for `Cc1ccc(-c2nc(CS(=O)(=O)CC(=O)N3CCOCC3)c(C)o2)cc1`?
UCH37 DUB inh: 3; ALR H2O2 inh: -8; NALP1 yeast inh: 15; Calb FLC: 3; NLRP3 yeast inh: 8; ATG4B inh: -5

Results for O=C(NN=Cc1c(Cl)cccc1Cl)c1ccc(F)cc1 ?
UCH37 DUB inh: 2

How did CCC(C)c1c(O)nc(SCc2ccccc2)[nH]c1=O (stereo not given) do in these assays?
UCH37 DUB inh: 6; ALR H2O2 inh: 99*; NALP1 yeast inh: 23; Calb FLC: inconclusive; NLRP3 yeast inh: 3; ATG4B inh: 2

How did COc1ccc(COC(=O)NN=C(C)CC(=O)NCc2ccc(Cl)cc2)cc1 do in these assays?
UCH37 DUB inh: 1

Results for O=C(Cn1ncc(Cl)c(Cl)c1=O)NC1CCCCC1 ?
UCH37 DUB inh: 1; NLRP3 yeast inh: 19; ATG4B inh: 2

How did COc1ccc(C=NNC(=O)CCn2c3ccccc3c3ccccc32)cc1O do in these assays?
UCH37 DUB inh: 2
